Tested on: MS2 coat protein
Assay: apparent Kd, MS2 coat protein; higher = weaker binding; RNA-MaP array
In short: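 Apparent Kd is the median of per-cluster binding-curve fits for designed RNAs transcribed from sequenced DNA templates on an Illumina sequencing chip. The RNAs were incubated at room temperature with fluorescently labeled MS2 coat protein at 1.5 nM to 3 μM, with or without input ligand, and designs measured on fewer than 10 clusters were excluded.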

[1] = designed as: ON switch for flavin mononucleotide, no ligand
[2] = ligand present: flavin mononucleotide, designed as: ON switch for flavin mononucleotide
[3] = designed as: OFF switch for flavin mononucleotide, no ligand
[4] = ligand present: flavin mononucleotide, designed as: OFF switch for flavin mononucleotide
[5] = designed as: OFF switch for tryptophan, no ligand
[6] = ligand present: tryptophan, designed as: OFF switch for tryptophan

Row | Sequence | apparent Kd [1] [nM] | apparent Kd [2] [nM] | apparent Kd [3] [nM] | apparent Kd [4] [nM] | also measured
1 | GGAUGCUCGACUCAGGAUAUACACACCGCAACAUGAGGAUCACCCAUGUAAUACGAACAAUGCACGUAGAAGGGAGGUUAACUCGA | 46.4 | 19.1 | – | – | –
2 | CACAUGAGGAUCACCCAUGUCUACGAAAGAUGUAGGGAAAAGAGAAGGUGGAGGGAACUGCCAGCCAAGGAUAUCUGCACUCGA | – | – | 31.8 | 33.3 | –
3 | AUUUGGCGUAGUGUUGCUCGUGGGAUAAAACGAGGACCGGUACGGCCGCCACUCGAUGAUUAACAUGAGGAUCACCCAUGUAAAU | – | – | – | – | apparent Kd [5]: 24.6 nM; apparent Kd [6]: 104 nM
4 | GUAAAACGGAAGAAGGCGCGGAGUACAGGGUAAAAUCAGGUCACAUGAGGAUCACCCAUGUGGAGCGAGGAUAUUCAUAAGGUA | – | – | 24.7 | 63.2 | –
5 | UGAAAUUACGGAGGAUAUCUAUUUACAUGAGGAUCACCCAUGUCCCAGCUACUGCUAUUAUCCGCAGAGAAGGCCGGUGAGUCC | 171 | 105 | – | – | –
6 | CCGCCACGUCAAGGAUAUGCACGGGAGCCCGUAGCAGAAGGUGAGGCGAACGCCAUCCCACAUGAGGAUCACCCAUGUACGGGC | 786 | 202 | – | – | –
7 | ACUCAACAUGAGGAUCACCCAUGUACUCCAAACAAAGGAUAUUGUGAGUUAAUAUGCAUGCAAGAAGGUUGGUUCA | 42.8 | 36.3 | – | – | –
8 | UAGAAUUAAGGAUAUACAGGAUCCGUACAAAUAUUGAUAGGACAUGAGGAUCACCCAUGUAGAAGGUAAGGCAG | – | – | 21.1 | 17.2 | –
9 | UCAACACAUGAGGAUCACCCAUGUUAUACUAGGGUAGGAUAUGACGUAGUGAAGUGCUCUUCAGAAGGACCAUGGG | 64.7 | 30.1 | – | – | –
10 | GGUUGACCUGAGGAACAUGAGGAUCACCCAUGUGUUAGCGGAAAGGAUAUUCGAUUGCACGUUAAGAAGAAGGUUCCAACGUUA | 14.4 | 15.8 | – | – | –
11 | CCUCAAAUGACAUGAGGAUCACCCAUGUAGCGCACAACCGCUAGAAGGACGACAAAGUCUUAUGCGUAGGAUAUAGCGAGCGCG | 132 | 133 | – | – | –
12 | AAAAGAAGCUGAGGAUAUUGGUUAACAUGAGGAUCACCCAUGUCGUUGGUGGAAAACACCUGACGCAAGAAGGCAGACACUUAU | 15.7 | 7.81 | – | – | –
13 | ACAUGAGGAUCACCCAUGUUCACGGUUCACGAAGUCUAAAGCUAGGAUAUCAUUGGGUGGGCGCAUGAGAAGGAGCUUCCCGUA | 70.1 | 44.3 | – | – | –
14 | AAAACGCAACUCGAUACCAGUACACUGAGUCUUCGCCACGACAUGAGGAUCACCCAUGUGUACCCUUGGCAGCGACAGAGCCACA | – | – | – | – | apparent Kd (designed as: OFF switch for theophylline, no ligand): 53.9 nM; apparent Kd (ligand present: theophylline, designed as: OFF switch for theophylline): 261 nM
15 | UGGACGCAACGAGCACGAGGUCGGCAGCUACGAGGACCGGUACGGCCGCCACUCGAGUUACGACAUGAGGAUCACCCAUGUAAGG | – | – | – | – | apparent Kd [5]: 41.6 nM; apparent Kd [6]: 178 nM
16 | GGACAACAUGAGGAUCACCCAUGUGAGAAGUGCAAAGGAUAUCGCAGAAGUGAUAACGAACGAGAAGGUUGCCUCU | 23.6 | 10.1 | – | – | –
17 | UUGCAUUCUAAUCCUCUUACGACAUGAGGAUCACCCAUGUGUCAGGAUAUUCGAGAAGGAGCGACGAAGAAGGGACUAAUACAC | – | – | 40.7 | 32.8 | –
18 | AAAAGGAUGAUAGGAUAUCAUAACAUGAGGAUCACCCAUGUACAGACGCAACGCUAAACUAGACAUGAGAAGGAUCACAAAACA | 179 | 82.2 | – | – | –
19 | CAGAACAUGAGGAUCACCCAUGUAAACGACCGAGGACCGGUACGGCCGCCACUCGAUAUGUCUUGAGGGAGAUAUGGAUUCACAU | – | – | – | – | apparent Kd (designed as: ON switch for tryptophan, no ligand): 39.9 nM; apparent Kd (ligand present: tryptophan, designed as: ON switch for tryptophan): 38.3 nM
20 | GAACGUAGAGGAUAUACGACAAUGCACUGAUCGACGAGUACACAUGAGGAUCACCCAUGUAGAAGGCUAGGAAU | – | – | 7.28 | 6.45 | –
21 | UGCAAUGGGUGAGGAUAUACCCACACACAUGAGGAUCACCCAUGUUUCACAAAGGUGAUGACGCGGUAGAAGGCACAAUCCACU | 268 | 98.1 | – | – | –
22 | CUGACGUCAGGAUAUGCUAAUAAACAACAUAAAAGACAAGUGCAGAAGGGACAUGAGGAUCACCCAUGUGAAAA | – | – | 14.6 | 15.3 | –
23 | GAGUGGUAAGGAUAUAAUACGAAUACGGUGAAACCCGGCGUUUAGAAGGUACAUGAGGAUCACCCAUGUGAUUA | – | – | 13.2 | 13.8 | –

— the EternaBench riboswitch data
